# Rin1 Abl inh: inhibitors of human Rin1-Abl protein interaction; TR-FRET Rin1/Abl binding, biochemical; inhibition, % at 7.35 µM; 0.4% of 360,000 active; in the data active means inhibition above about 5%, passing the limit was not always enough
# Target sequence (P00519 whole entry, looked up): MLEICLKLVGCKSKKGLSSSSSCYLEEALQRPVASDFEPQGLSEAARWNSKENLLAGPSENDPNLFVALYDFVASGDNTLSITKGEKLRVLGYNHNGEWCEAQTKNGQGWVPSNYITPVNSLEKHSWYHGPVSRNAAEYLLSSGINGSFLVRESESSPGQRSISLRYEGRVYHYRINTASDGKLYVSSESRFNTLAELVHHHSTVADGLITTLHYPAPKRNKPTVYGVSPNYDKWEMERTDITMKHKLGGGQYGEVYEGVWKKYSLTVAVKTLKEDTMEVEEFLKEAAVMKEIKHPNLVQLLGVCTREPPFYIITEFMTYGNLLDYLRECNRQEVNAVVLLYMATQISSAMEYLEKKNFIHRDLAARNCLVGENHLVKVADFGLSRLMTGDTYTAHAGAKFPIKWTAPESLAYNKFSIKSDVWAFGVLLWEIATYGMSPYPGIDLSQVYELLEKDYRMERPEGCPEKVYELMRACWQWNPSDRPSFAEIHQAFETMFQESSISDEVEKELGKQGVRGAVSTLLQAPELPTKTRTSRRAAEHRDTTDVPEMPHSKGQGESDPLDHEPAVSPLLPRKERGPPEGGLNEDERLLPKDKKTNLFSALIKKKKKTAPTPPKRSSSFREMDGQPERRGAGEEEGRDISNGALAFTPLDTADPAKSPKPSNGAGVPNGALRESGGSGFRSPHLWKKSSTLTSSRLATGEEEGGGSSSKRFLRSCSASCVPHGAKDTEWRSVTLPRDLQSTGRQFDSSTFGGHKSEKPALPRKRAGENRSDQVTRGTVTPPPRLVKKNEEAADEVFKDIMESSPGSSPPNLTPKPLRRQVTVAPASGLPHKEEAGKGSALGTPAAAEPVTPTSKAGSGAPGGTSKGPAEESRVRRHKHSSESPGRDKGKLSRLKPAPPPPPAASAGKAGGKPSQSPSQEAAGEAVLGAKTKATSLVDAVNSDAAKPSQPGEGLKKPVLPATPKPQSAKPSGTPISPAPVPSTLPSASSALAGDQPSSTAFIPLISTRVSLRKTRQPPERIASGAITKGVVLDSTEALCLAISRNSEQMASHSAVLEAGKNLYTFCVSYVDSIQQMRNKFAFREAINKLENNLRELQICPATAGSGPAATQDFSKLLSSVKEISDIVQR
# Target sequence (Q13671 whole entry, looked up): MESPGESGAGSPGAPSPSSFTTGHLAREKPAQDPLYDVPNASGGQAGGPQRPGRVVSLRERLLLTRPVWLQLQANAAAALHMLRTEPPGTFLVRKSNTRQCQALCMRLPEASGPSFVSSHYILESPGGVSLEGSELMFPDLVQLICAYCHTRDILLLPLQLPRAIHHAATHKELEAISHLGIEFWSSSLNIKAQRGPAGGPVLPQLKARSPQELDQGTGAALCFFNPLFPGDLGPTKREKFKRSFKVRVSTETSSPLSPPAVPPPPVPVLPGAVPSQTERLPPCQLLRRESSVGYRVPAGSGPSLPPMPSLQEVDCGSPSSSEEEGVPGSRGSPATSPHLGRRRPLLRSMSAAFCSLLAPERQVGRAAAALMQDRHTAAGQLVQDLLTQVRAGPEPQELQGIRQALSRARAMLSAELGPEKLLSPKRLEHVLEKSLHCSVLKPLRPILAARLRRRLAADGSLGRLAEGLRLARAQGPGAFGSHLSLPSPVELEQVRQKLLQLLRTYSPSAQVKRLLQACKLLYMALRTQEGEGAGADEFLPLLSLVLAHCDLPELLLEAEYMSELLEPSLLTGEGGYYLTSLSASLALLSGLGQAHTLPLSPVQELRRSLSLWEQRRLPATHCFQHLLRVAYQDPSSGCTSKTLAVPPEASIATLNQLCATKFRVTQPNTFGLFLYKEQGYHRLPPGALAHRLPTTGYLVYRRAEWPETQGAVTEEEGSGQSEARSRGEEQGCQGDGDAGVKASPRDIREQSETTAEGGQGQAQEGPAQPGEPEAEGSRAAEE
# Tb MetRS inh: blocks T. brucei methionyl-tRNA synthetase activity; purified T. brucei MetRS, ATP depletion, Kinase-Glo luminescence; inhibition, % at 11.9 µM; 0.4% of 360,000 active; AID 624268;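 active means inhibition above a per-plate cutoff of the control wells' mean inhibition plus 3 SD, cut at about 5.5% in these data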;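 further: 0% = DMSO wells median and 100% = median of wells with control inhibitor compound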
#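 assay system = parasite MetRS enzyme | timing = 15 min preincubation, 2 h reaction, all 25 °C | evaluation = percent inhibition relative to median high and low control wells | medium = HEPES buffer containing pyrophosphatase, BSA, spermine, DTT | compound = single dose, 11.9 µM final nominal, 0.9% final DMSO | detection = Kinase-Glo luminescence, ATP depletion format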
# PG9 Ab binder: binds the HIV-1 gp120 antibody PG9 | TR-FRET gp120-PG9 antibody binding | inhibition, % at 6.7 µM | 0.43% of 360,000 active; in the data active means inhibition above about 8.5%
# Rev-erbA mod: modulates human Rev-erb alpha binding to DNA; P20393; Rev-erbα–FITC-DNA binding, fluorescence polarization, 90 min; activity, % at 10 µM; 0.79% of 370,000 active; AID 1259318;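 active means activity above about 14%, limit read from the data; passing the limit was not always enough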;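 further: 0% = DMSO wells with 35 nM protein and 100% = DMSO wells with 750 nM protein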
# PG9 binder conf: confirmation of small molecules binding HIV-1 gp120 antibody PG9 | shares compounds with PG9 Ab binder | TR-FRET PG9 antibody binding, biochemical | inhibition, % at 6.7 µM | 90% of 1,500 active; in the data active means inhibition above about 9%
# PGV04 Ab binding: binds control antibody PGV04 in PG9 binder counter-screen; shares compounds with PG9 Ab binder; TR-FRET PGV04 antibody-gp120 binding, biochemical; inhibition, % at 6.7 µM; 95% of 1,500 active; AID 651604; in the data active means inhibition above about 9.5%
# PG9 binder DR: PG9 antibody binding, dose response; shares compounds with PG9 Ab binder; TR-FRET PG9 antibody-gp120 binding inhibition; IC50, µM; 95 tested, under 10 active; AID 651848; in the data active means IC50 below about 10 µM
# PGV04 DR counter: PGV04 binding, dose response counter-screen; shares compounds with PG9 Ab binder; TR-FRET binding to control antibody PGV04; IC50, µM; 20% of 95 active; AID 651937
# PG126 binding DR: PG126 binding, dose response counter-screen; IC50, µM; shares compounds with PG9 Ab binder; 20% of 95 active; TR-FRET binding to antibody PG126, counterscreen
# Rev-erbA confirm: Rev-erb alpha (human) modulation, hit confirmation; 61% of 3,000 active; activation, % at 25 µM; shares compounds with Rev-erbA mod; AID 1259319; Rev-erb alpha FITC-DNA binding, fluorescence polarization, 90 min;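 active means activation at or above a set limit, or at least 3 SD above the negative control mean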;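 further: 0% = 35 nM protein with DMSO and 100% = 750 nM protein high control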
# RORg counter: affects RORgamma DNA binding in a Rev-erb alpha counter-screen; IC50, µM; shares compounds with Rev-erbA mod; AID 1259320; purified RORgamma protein-FITC-DNA binding, fluorescence polarization; 8% of 910 active;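 active means Compounds whose fitted half-maximal concentration for disrupting protein-DNA binding is below 10 micromolar; the record names Rev-erb in its text, so the target is in doubt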
# The depositor's hits bear a star; i = inactive; x = not tested or not shown. In the library only some 1.8% were active in any assay of this set; here they are far more common. Unless noted, no stated cut-off is given here; in the data, active means IC50 below about 9 µM; inactive means the rest.
SMILES,Rin1 Abl inh,Tb MetRS inh,PG9 Ab binder,Rev-erbA mod,PG9 binder conf,PGV04 Ab binding,Rev-erbA confirm,RORg counter,others
Cc1cc(C)c2cc(C#N)c(NCCNC(=O)c3ccccc3)nc2c1,x,-1,29*,18*,25*,32*,15*,x,
Cc1ccc(Sc2ccc(NC(=O)c3ccc(S(C)(=O)=O)cc3Cl)cc2)cc1,1,0,48*,46*,41*,62*,22*,x,
O=C(NC1CCSc2ccccc21)c1ccc(F)cc1 (configuration not stated),0,-1,1,-1,x,x,x,x,
Brc1cc(Br)c2ncnc(N3CCCCC3)c2c1,-81,-1,38*,76*,54*,63*,40*,2.8*,
O=C(Nc1ccc2oc(-c3cccc(F)c3)nc2c1)c1ccccc1F,-44,0,16*,82*,40*,59*,42*,>40,
CC(=O)c1cccc(Nc2nc(-c3ccccc3)nc3ccccc23)c1,-11,0,36*,26*,12*,22*,8,x,
C=CCn1c(SCc2nc3ccccc3c(=O)[nH]2)nc2scc(C3CC3)c2c1=O,-6,0,15*,26*,17*,29*,22*,x,
C[C@@H]1CC2C3CCC4=CC(=O)C=C[C@]4(C)[C@@]3(F)[C@@H](O)C[C@]2(C)[C@H]1C(=O)CO (some centres not stated),x,x,x,1,x,x,x,x,
Cc1cccc(C)c1NC(=O)CCCN1CC(C)OC(C)C1 (configuration not stated),-1,-1,0,3,x,x,x,x,
Cn1c(SCC(=O)Nc2ccccc2)nc2c([nH]c3ccccc32)c1=O,0,0,8.8*,21*,7,14*,16*,x,
COc1cc(/C=C(\C#N)c2nc3ccc(C)cc3[nH]2)c([N+](=O)[O-])cc1OC,-3,5,1,-2,x,x,x,x,
CCc1cc2cc(C)ccc2nc1SCC(=O)Nc1cc(C)on1,-2,0,14*,17*,11*,31*,26*,x,
CCc1nnc(NC(=O)Cc2ccc(OC)cc2)s1,5,-1,0,-3,x,x,x,x,
CCOC(=O)c1cc2sc(C)cc2n1CC(=O)NCc1ccc(F)cc1,-4,0,59*,27*,49*,75*,11,x,
COc1ccc(Br)cc1-c1nc2c(c(=O)[nH]c(=O)n2Cc2ccccc2)n1C,1,0,45*,92*,69*,20*,52*,>40,PG9 binder DR=9.5*;PGV04 DR counter=5.1*;PG126 binding DR=5.7*
CCN(C(=O)COC(=O)c1cc(-c2ccccc2)nc2ccc(Br)cc12)C1CCS(=O)(=O)C1 (configuration not stated),-11,-1,12*,42*,23*,32*,43*,x,
COc1cccc(Nc2nn3c(=O)c4ccccc4nc3s2)c1,2,0,x,x,x,x,x,x,
C=CCCC1CN(CC=C)S(=O)(=O)c2c(F)cccc2O1 (configuration not stated),x,x,1,-1,x,x,x,x,
CCCCCCCCCCCCCCCC(=O)OC[C@H](NC(=O)C(Cl)Cl)[C@H](O)c1ccc([N+](=O)[O-])cc1,x,x,x,5,x,x,x,x,
COc1ccc(NC(=O)c2sc3cc(C(F)(F)F)cnc3c2-c2cccs2)cc1,-2,0,9.6*,112*,18*,71*,73*,>40,
CCOC(=O)c1sc(NC(=O)CN(CC)CC)c(C(=O)OCC)c1C,-1,-1,17*,43*,1,3,11,x,
CCNC(=S)N(Cc1cc2cc(C)c(C)cc2[nH]c1=O)C1CCCC1,4,-1,0,2,x,x,x,x,
COc1ccccc1Cc1c(-c2ccccc2)nc2ccc(C)cn12,x,x,-1,-3,x,x,x,x,
Cn1c(SCC2CCC2)nnc1-c1ccco1,x,x,x,1,x,x,x,x,
CCOC(=O)C1CCN(C(=O)CCC(=O)NNc2nc3ccccc3c3nc(C)nn23)CC1,4,0,-1,2,x,x,x,x,
SMILES,Rin1 Abl inh,Tb MetRS inh,PG9 Ab binder,Rev-erbA mod,PG9 binder conf,PGV04 Ab binding,Rev-erbA confirm,RORg counter,others
Cc1sc2nc(SC(C)C)nc(N)c2c1C,7,-1,11*,49*,8.8*,13*,41*,>40,
COc1ccc(C2NC(=O)NC(C)=C2C(=O)OC2CCCCC2)cc1 (configuration not stated),0,0,1,-2,x,x,x,x,
COc1ccc(NC(=O)COC(=O)c2ccc3c(c2)OCO3)c(OC)c1,3,0,22*,175*,33*,29*,180*,>40,PG9 binder DR=>67;PGV04 DR counter=i;PG126 binding DR=i
O=c1c(C/C=C/c2ccccc2)c(O)ccn1Cc1ccc(Cl)cc1Cl,1,5,0,-1,x,x,x,x,
O=C(COC(=O)c1cc(-c2cccnc2)nc2ccccc12)Nc1ccc(F)cc1F,5,0,-5,6,x,x,x,x,
Cc1sc2nc(Cc3ccccc3)[nH]c(=O)c2c1-c1ccccc1,2,0,35*,70*,44*,65*,87*,i,
COC1C(CO)OC(n2c3c(Cl)cccc3c3c4c(c5c6cccc(Cl)c6[nH]c5c32)C(=O)NC4=O)C(O)C1O (configuration not stated),-61,0,72*,111*,56*,68*,173*,>40,
COc1cc(/C=C/C(=O)OCC(=O)N2c3ccccc3CC2C)cc(OC)c1OC (configuration not stated),0,0,-1,12,x,x,x,x,
COc1ccc(-n2c(SCC(=O)Nc3cc(C)on3)nc3c([nH]c4ccccc43)c2=O)cc1,-4,-1,57*,83*,43*,50*,67*,>40,
Cc1cc2c(s1)c1cnn(CC(=O)NCCc3ccccc3)c(=O)c1n2C,x,x,37*,307*,49*,50*,352*,x,
COc1cccc([C@@H](NC(=O)C(F)(F)F)[C@@H]2CCCC=C2c2ccccc2)c1,x,x,-1,3,x,x,x,x,
CCCC(=O)N1CCC1(C)C(=O)NS(=O)(=O)c1cccc(F)c1 (configuration not stated),-6,0,-1,1,x,x,x,x,
CCc1cc2cc3c(cc2nc1SCC(=O)Nc1cc(C)on1)OCO3,-2,0,21*,211*,46*,66*,158*,>40,
O=C(CSc1ncnc2c1oc1ccccc12)Nc1ccccc1C(F)(F)F,-115,0,66*,348*,27*,75*,341*,x,
C[C@@H]1CN([C@@H](C)CO)C(=O)CCCn2cc(nn2)CO[C@H]1CN(C)C(=O)Nc1ccc2c(c1)OCO2,x,x,-1,-6,x,x,x,x,

# High-throughput results: PubChem BioAssay, several laboratories
